Results as given in ChEMBL document CHEMBL3132837, “VUT-MK142 : a new cardiomyogenic small molecule promoting the differentiation of pre-cardiac mesoderm into cardiomyocytes” (2013).
Active and inactive are the calls of the source. The calls are words filed in the database; no cut-off is given here.

Legend:
Mus musculus [1] = species: Mus musculus; assay: Cardiomyogenesis in mouse cardiovascular progenitor cells assessed as formation of cardiac bodies at 1 uM compound by phase contrast microscopy relative to control; conditions: Heart
P19 [2] = assay: Cardiomyogenic activity in mouse P19 cells assessed as upregulation of ANF gene expression at 1 uM after 7 days by luciferase reporter assay relative to control; type: functional, cell-based
Method in brief: (§1)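 P19 and C2C12 cells transiently transfected with rat ANF promoter firefly luciferase plasmid plus pRL-SV40 Renilla control one day before treatment. P19: 7 days in induction medium (MEM-alpha, 5% FBS). C2C12: 7 days in differentiation medium (2% horse serum), compound added at the switch. Compound 1 μM, DMSO 0.005% in all wells, media refreshed twice. Dual-luciferase read-out, Renilla-normalised, expressed relative to DMSO control; n=3–10 independent preparations; 10 nM retinoic acid in P19 as positive control.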

C2C12 [3] = assay: Cardiomyogenic activity in mouse C2C12 cells assessed as upregulation of ANF gene expression at 1 uM after 7 days by luciferase reporter assay relative to control; type: functional, cell-based
Method in brief: as §1

Mus musculus [4] = species: Mus musculus; assay: Cardiomyogenesis in mouse cardiovascular progenitor cells assessed as formation of cardiac bodies at 1 uM compound treated on day 0 to day 5 of myocardial differentiation commitment by phase contrast microscopy relative to control; type: functional; conditions: Heart
Method in brief: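 A5 CVPCs from newborn mouse hearts, grown in M15 on inactivated SNL76/7 feeders, aggregated into cardiac bodies in hanging drops (900 ± 50 cells per drop, 4.5 days), then plated on gelatine. Compound 1 μM or 0.005% DMSO present days 0–5. Beating CBs scored by microscopy for at least 20 days, 80 CBs per experiment, normalised daily to DMSO control.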

[5] = Cardiomyogenesis in mouse cardiovascular progenitor cells assessed as upregulation of tropomyosin gene expression at 1 uM by RT-PCR analysis; type: functional
C2C12 [6] = assay: Cardiomyogenic activity in mouse C2C12 cells assessed as upregulation of Nkx2.5 gene expression at 1 uM after 7 days by luciferase reporter assay relative to control; type: functional
Method in brief: (§2)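 Nkx2.5 promoter firefly luciferase plasmid (pGL3b backbone) co-transfected with Renilla control one day before treatment. P19 cells treated in MEM-alpha/5% FBS induction medium; C2C12 cells treated in 2% horse serum differentiation medium. Compound 1 μM or 0.005% DMSO for 7 days, media refreshed twice. Dual-luciferase activity expressed as fold over DMSO control; paired two-tailed t-test on raw data.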

Mus musculus [7] = species: Mus musculus; assay: Cardiomyogenesis in mouse cardiovascular progenitor cells assessed as formation of cardiac bodies with beating at 1 uM compound treated on day 5 to day 13 of myocardial differentiation commitment measured on day 11 to 13 by phase contrast microscopy relative to control; type: functional; conditions: Heart
[8] = Cardiomyogenesis in mouse cardiovascular progenitor cells assessed as upregulation of brachyury gene expression at 1 uM by RT-PCR analysis; type: functional
[9] = Cardiomyogenesis in mouse cardiovascular progenitor cells assessed as upregulation of Gata4 gene expression at 1 uM by RT-PCR analysis; type: functional
[10] = Cardiomyogenesis in mouse cardiovascular progenitor cells assessed as upregulation of Nkx2.5 gene expression at 1 uM by RT-PCR analysis; type: functional
[11] = Cardiomyogenesis in mouse cardiovascular progenitor cells assessed as upregulation of Eomes gene expression at 1 uM by RT-PCR analysis; type: functional
[12] = Cardiomyogenesis in mouse cardiovascular progenitor cells assessed as upregulation of Mef2C gene expression at 1 uM by RT-PCR analysis; type: functional
P19 [13] = assay: Cardiomyogenic activity in mouse P19 cells assessed as upregulation of Nkx2.5 gene expression at 1 uM after 7 days by luciferase reporter assay relative to control; type: functional
Method in brief: as §2

[14] = Cardiomyogenesis in mouse cardiovascular progenitor cells assessed as upregulation of Mesp1 gene expression at 1 uM by RT-PCR analysis; type: functional

CNc1cc(Nc2ccc(OC)cc2)ncn1
Activity (Mus musculus [1]): inactive
Activity (P19 [2]): inactive
Activity (C2C12 [3]): inactive
Activity (Mus musculus [4]): inactive

COc1ccc(Nc2cccc(NCCO)n2)cc1
Activity (P19 [2]): Active
Activity (C2C12 [3]): Active

COc1ccc(Nc2cc(NCCO)ncn2)cc1
Activity (P19 [2]): Active
Activity (C2C12 [3]): Active

COc1ccc(Nc2cc(NC3CCCCC3)ncn2)cc1
Activity [5]: inactive
fold change (FC) (C2C12 [6]): 2.2
Activity (Mus musculus [7]): Active
Activity [8]: Active
Activity (Mus musculus [1]): Active
Activity [9]: inactive
Activity [10]: Active
Activity (P19 [2]): Active
Activity (C2C12 [3]): Active
Activity [11]: inactive
Activity [12]: Active
fold change (FC) (P19 [13]): 3.1
Activity [14]: inactive
Activity (Mus musculus [4]): inactive

COc1ccc(Nc2nccc(NCCO)n2)cc1 [CARDIOGENOL C]
fold change (FC) (C2C12 [6]): 1.4
Activity (P19 [2]): Active
Activity (C2C12 [3]): Active
fold change (FC) (P19 [13]): 1.6

OCCNc1cccc(Nc2ccc(Oc3ccccc3)cc2)n1
Activity (P19 [2]): inactive
Activity (C2C12 [3]): inactive

CCNc1cc(Nc2ccc(OC)cc2)ncn1
Activity (C2C12 [3]): Active
